Data set [1] deals with CCRF-CEM. Kind of data set: Cytostatic activity against human CEM cells assessed as inhibition of proliferation after 72 hrs by Coulter cell counting method. It counts as functional, cell-based. In outline: (§1)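 (5–7.5) × 10⁴ tumor cells per well were exposed to test compound at 37 °C in humidified CO₂. Incubation ran 48 h for L1210 and 72 h for CEM and HeLa. Cells were then counted in a Coulter counter. IC₅₀ is the concentration that inhibits cell proliferation by 50%.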

Data set [2] deals with L1210. Briefly: Cytostatic activity against mouse L1210 cells assessed as inhibition of proliferation after 48 hrs by Coulter cell counting method. The note with it: L1210, 48 h. Type of data set: functional, cell-based. In outline:
as §1

Data set [3] has as its system HeLa. Briefly: Cytostatic activity against human HeLa cells assessed as inhibition of proliferation after 72 hrs by Coulter cell counting method. It counts as functional, cell-based. In outline:
as §1

In data set [4] the test system is Human alphaherpesvirus 1. Kind of data set: Antiviral activity against HSV-1 infected in HEL cells assessed as inhibition of virus-induced cytopathogenicity. It counts as functional, organism-based. Put shortly:
(§2)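 Confluent host-cell monolayers in 96-well plates were inoculated with 100 CCID₅₀ of virus while exposed to a range of test compound concentrations. Cytopathic effect was scored once it was complete in untreated infected controls. EC₅₀ is the concentration that reduces virus-induced cytopathogenicity by 50%.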
Background: Protection from cytopathic effect is a common read-out in antiviral testing.

The test system of data set [5] is Human alphaherpesvirus 2. Kind of data set: Antiviral activity against HSV-2 infected in HEL cells assessed as inhibition of virus-induced cytopathogenicity. Type of data set: functional, organism-based. Put shortly: as §2
The test system of data set [6] is Felid alphaherpesvirus 1. Kind of data set: Antiviral activity against Feline herpesvirus 1 infected in HEL cells assessed as inhibition of virus-induced cytopathogenicity. It counts as functional, organism-based. The note with it: for EC50: Felid alphaherpesvirus 1, HEL. Put shortly:
as §2

Data set [7] can be described thus: Cytotoxicity against feline CRFK cells assessed as reduction in cell viability by MTS assay. Type of data set: cell-based, Felis catus. Particulars: cat. In outline:
(§3)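 Uninfected host cells were exposed to test compound, and viability was read by the colorimetric MTS assay. CC₅₀ is the concentration causing a 50% decrease in cell viability.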
(Tetrazolium assays rely on reduction of a dye to a coloured formazan, in cell work by metabolically active cells.)

Data set [8] deals with Vesicular stomatitis virus. Briefly: Antiviral activity against Vesicular stomatitis virus infected in HeLa cells assessed as inhibition of virus-induced cytopathogenicity. Type of data set: functional, organism-based. Put shortly:
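HeLa cell monolayers (confluent) were infected with 100 CCID50 of VSV in the presence of serial compound concentrations. Viral cytopathicity was read when complete in untreated infected controls. EC50 is the concentration that reduced virus-induced cytopathogenicity by 50%.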

Data set [9] deals with Respiratory syncytial virus. Kind of data set: Antiviral activity against Respiratory syncytial virus infected in HeLa cells assessed as inhibition of virus-induced cytopathogenicity. Type of data set: functional, organism-based. Put shortly: as §2
Data set [10] deals with Human alphaherpesvirus 3. Kind of data set: Antiviral activity against Thymidine kinase-positive Varicella-zoster virus Oka infected in HEL assessed as reduction in virus plaque formation. Type of data set: functional, organism-based. Particulars: Human alphaherpesvirus 3, strain Oka vaccine. In outline:
(§4)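 Confluent HEL fibroblast cultures were inoculated with 20 PFU of VZV together with varying compound concentrations. Plaque formation was recorded once complete in untreated infected controls. EC50 is the concentration that reduced viral plaque formation by 50%.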

The test system of data set [11] is Human alphaherpesvirus 3. Kind of data set: Antiviral activity against Thymidine kinase-negative Varicella-zoster virus 07-1 infected in HEL assessed as reduction in virus plaque formation. Particulars: Human alphaherpesvirus 3, 07-1. It counts as functional, organism-based. Put shortly: as §4
The subject of data set [12] is Influenza A virus H3N2. Kind of data set: Antiviral activity against Influenza A virus H3N2 infected in MDCK cells assessed as inhibition of virus-induced cytopathogenicity. Type of data set: functional, organism-based. Put shortly:
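Confluent MDCK cell cultures were infected in the presence of varying compound concentrations. Cytopathicity was recorded once complete in untreated virus-infected controls, scored visually and by MTS colorimetric assay. EC50 is the concentration that reduced virus-induced cytopathogenicity by 50%.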

Data set [13] in a line: Cytotoxicity against MDCK cells assessed as reduction in cell viability by MTS assay. Type of data set: cell-based, Canis lupus familiaris. Particulars: dog. Put shortly:
as §3

Calls of active or inactive are those of the source. The calls are words filed in the database; no cut-off is given here.

Take `O=C(c1ccccc1)n1c(=O)c2ccccc2n(Cc2cn(C[C@H](OCc3ccccc3)[C@H](O)P(=O)(OCc3ccccc3)OCc3ccccc3)nn2)c1=O`: the figures for the IC50 in [1], in [2] and in [3] were 4.7 µM, 4.7 µM and 5.1 µM, respectively. For the same compound, the EC50 amounted to 2.9 µM in data set [4] (Human alphaherpesvirus 1, HEL); 4 µM in data set [5] (Human alphaherpesvirus 2, HEL); 4 µM in data set [6]. Moreover, the MCC in [7] was not below 4 µM.
With `O=c1ccn(Cc2cn(C[C@H](OCc3ccccc3)[C@H](O)P(=O)(OCc3ccccc3)OCc3ccccc3)nn2)c(=O)[nH]1`, the values for the IC50 in data set [1], in [2] and in [3] were 91 µM, 86 µM and 66 µM, respectively. In data set [6], the inhibition result was “inactive”.
On to `NC(=O)c1ncn([C@@H]2O[C@H](CO)[C@@H](O)[C@H]2O)n1` [RIBAVIRIN], for which, in data set [8], the EC50 worked out at 17 µM.
On to `O=c1cnn(Cc2cn(C[C@H](OCc3ccccc3)[C@@H](O)P(=O)(OCc3ccccc3)OCc3ccccc3)nn2)c(=O)[nH]1`, for which the inhibition result in [9] and in data set [8] was “inactive” throughout. The IC50 in data set [1] is 71 µM; in [2], 78 µM; in data set [3], 64 µM. The results for the EC50 in [10] and in [11] were 63.7 µM and 70 µM, respectively.
Take `O=C(c1ccccc1)n1c(=O)ccn(Cc2cn(C[C@H](OCc3ccccc3)[C@H](O)P(=O)(OCc3ccccc3)OCc3ccccc3)nn2)c1=O`: the IC50 turned out to be 21 µM in [1], 21 µM in data set [2] and 57 µM in data set [3]. Also, the inhibition result in data set [4] and in [5] was “inactive” each time.
For the compound `Cn1c(=O)c2c(nc(Cl)n2Cc2cn(C[C@H]3OC(C)(C)O[C@H]3[C@@H](O)P(=O)(OCc3ccccc3)OCc3ccccc3)nn2)n(C)c1=O`, the IC50 in data set [1] stood at 51 µM; in data set [2], 58 µM; in [3], 85 µM. Further, in data set [10], the EC50 was found to be 55.7 µM.
With `CC1(C)O[C@@H]([C@@H](O)P(=O)(OCc2ccccc2)OCc2ccccc2)[C@H](Cn2cc(Cn3ccc(=O)[nH]c3=O)nn2)O1`, the figures for the IC50 in [1], in data set [2] and in data set [3] were more than 200 µM, more than 200 µM and 118 µM, respectively.
For the compound `Cn1c(=O)c2c(nc(Cl)n2Cc2cn(C[C@H](OCc3ccccc3)[C@H](O)P(=O)(OCc3ccccc3)OCc3ccccc3)nn2)n(C)c1=O`, the IC50 in [1] was 25 µM; in [2], 22 µM; in data set [3], 86 µM.
The matching figures for `O=c1cnn(Cc2cn(C[C@H](OCc3ccccc3)[C@H](O)P(=O)(OCc3ccccc3)OCc3ccccc3)nn2)c(=O)[nH]1`: 81 µM, 71 µM and 122 µM.
With `O=c1ccccn1Cc1cn(C[C@H](OCc2ccccc2)[C@@H](O)P(=O)(OCc2ccccc2)OCc2ccccc2)nn1`, the IC50 was 90 µM in [1], 63 µM in data set [2] and 45 µM in data set [3].
Consider `Nc1ncnc2c1ncn2Cc1cn(C[C@H](OCc2ccccc2)[C@@H](O)P(=O)(OCc2ccccc2)OCc2ccccc2)nn1`, for which the results for the half-maximal inhibitory concentration (IC50) in [1], in [2] and in data set [3] were 78 µM, 66 µM and 81 µM, respectively.
In the case of `CC(=O)c1cn(Cc2cn(C[C@H](OCc3ccccc3)[C@H](O)P(=O)(OCc3ccccc3)OCc3ccccc3)nn2)c2ccccc12`, the values for the half-maximal inhibitory concentration (IC50) in data set [1], in data set [2] and in [3] were 16 µM, 15 µM and 13 µM, respectively.
In the case of `O=C(c1ccccc1)n1c(=O)ccn(Cc2cn(C[C@H](OCc3ccccc3)[C@@H](O)P(=O)(OCc3ccccc3)OCc3ccccc3)nn2)c1=O`, the EC50 stood at 12 µM in [9] (human respiratory syncytial virus) and 9 µM in data set [8]. The IC50 in [1] is 21 µM; in data set [2], 26 µM; in [3] it was 76 µM.
With `CC1(C)O[C@@H]([C@@H](O)P(=O)(OCc2ccccc2)OCc2ccccc2)[C@@H](Cn2cc(Cn3cnc4c(N)ncnc43)nn2)O1`, the IC50 was 140 µM in [1], 98 µM in data set [2] and more than 200 µM in data set [3].
For `Cn1c(=O)c2c(nc(Cl)n2Cc2cn(C[C@H](OCc3ccccc3)[C@@H](O)P(=O)(OCc3ccccc3)OCc3ccccc3)nn2)n(C)c1=O` the same measures were 27 µM, 70 µM and more than 200 µM.
Take `Cc1cn(Cc2cn(C[C@@H]3OC(C)(C)O[C@H]3[C@@H](O)P(=O)(OCc3ccccc3)OCc3ccccc3)nn2)c(=O)[nH]c1=O`: the values for the IC50 in [1], in [2] and in [3] were more than 200 µM, 139 µM and 107 µM, respectively.
With `Cn1c(=O)c2c(nc(Cl)n2Cc2cn(C[C@@H]3OC(C)(C)O[C@H]3[C@@H](O)P(=O)(OCc3ccccc3)OCc3ccccc3)nn2)n(C)c1=O`, the IC50 in data set [1], in data set [2] and in data set [3] was more than 200 µM each time.
`Cc1cn(Cc2cn(C[C@H](O)[C@@H](O)P(=O)(O)O)nn2)c(=O)[nH]c1=O`: the IC50 in data set [1], in data set [2] and in data set [3] was more than 200 µM throughout.
As for `O=c1ccn(Cc2cn(C[C@H](OCc3ccccc3)[C@@H](O)P(=O)(OCc3ccccc3)OCc3ccccc3)nn2)c(=O)[nH]1`, the IC50 in [1], in data set [2] and in data set [3] was more than 200 µM each time.
Take `CC(=O)c1cn(Cc2cn(C[C@H](OCc3ccccc3)[C@@H](O)P(=O)(OCc3ccccc3)OCc3ccccc3)nn2)c2ccccc12`: the IC50 in data set [1], in [2] and in [3] was more than 200 µM in each case.
For `CC(=O)Nc1ccn(Cc2cn(C[C@@H]3OC(C)(C)O[C@H]3[C@@H](O)P(=O)(OCc3ccccc3)OCc3ccccc3)nn2)c(=O)n1`, the IC50 in data set [1], in data set [2] and in data set [3] was more than 200 µM throughout.
`O=C(c1ccccc1)n1c(=O)c2ccccc2n(Cc2cn(C[C@H](OCc3ccccc3)[C@@H](O)P(=O)(OCc3ccccc3)OCc3ccccc3)nn2)c1=O`: the inhibition entry in data set [9] and in [8] was “inactive” throughout. In addition, the 50% inhibitory concentration (IC50) was 4.7 µM in data set [1], 4.1 µM in [2] and 7.1 µM in [3].
As to `Cc1cn(Cc2cn(C[C@H](OCc3ccccc3)[C@@H](O)P(=O)(OCc3ccccc3)OCc3ccccc3)nn2)c(=O)[nH]c1=O`, the IC50 in data set [1], in data set [2] and in data set [3] was more than 200 µM throughout. In addition, in [12], the concentration for a half-maximal effect (EC50) was determined as 20 µM. Further, in [13], the CC50 is more than 100 µM. In data set [13], the MCC is more than 100 µM.
With `CC(=O)Nc1ccn(Cc2cn(C[C@H](OCc3ccccc3)[C@@H](O)P(=O)(OCc3ccccc3)OCc3ccccc3)nn2)c(=O)n1`, the results for the IC50 in [1], in data set [2] and in data set [3] were 169 µM, 153 µM and more than 200 µM, respectively.
In the case of `CCOP(=O)(CCCn1cc(Cn2c(=O)n(C(=O)c3ccccc3)c(=O)c3ccccc32)nn1)OCC`, in [6], the EC50 turned out to be 24 µM.

Usually IC50 stands for the concentration that gives 50% inhibition. As usually defined, the EC50 is the concentration at which the effect is half-maximal. In general, CC50 refers to the concentration at which the toxic effect on the cells reaches its halfway point.

Source of the values: ChEMBL document CHEMBL3352515, “Design, synthesis, antiviral and cytostatic activity of ω-(1H-1,2,3-triazol-1-yl)(polyhydroxy)alkylphosphonates as acyclic nucleotide analogues” (Bioorg Med Chem, 2014).
